Experimental data as given in ChEMBL document CHEMBL1154857, “Antimycobacterial flavonoids from the leaf extract of Galenia africana” (J Nat Prod, 2009).
≈ marks a conversion by molar mass, not a printed value. Calls of active or inactive are those of the source. The calls are words filed in the database; no cut-off is given here.

Experiments:
[1] = biological target: Mycothione reductase (Mycobacterium tuberculosis) (UniProt P9WHH3); test: Inhibition of Mycobacterium tuberculosis mycothiol disulfide reductase assessed as NADPH oxidation at 800 uM by Ellmans reagent method
Summary of the method: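 M. tuberculosis mycothiol disulfide reductase (NADPH-dependent) used with the mycothiol analogue BnOMSH as substrate. Activity was followed as the increase in absorbance at […] from reduction of Ellman's reagent by the BnOMSH formed.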

[2] = system: Mycobacterium tuberculosis; test: Antitubercular activity against Mycobacterium tuberculosis H37Rv infected in human U937 cells at MBC by radiometric method; assay type: functional, U-937
[3] = system: Mycobacterium tuberculosis; test: Antitubercular activity against Mycobacterium tuberculosis H37Rv infected in human U937 cells by radiometric method; assay type: functional, U-937
U-937 = test: Cytotoxicity against human U937 cells; assay type: cell-based
[4] = system: Mycolicibacterium smegmatis; test: Antibacterial activity against Mycobacterium smegmatis MC2 155 by microplate dilution method; assay type: functional; conditions: str. MC2 155
Summary of the method: (§1)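 M. smegmatis MC2 155 tested by microplate broth dilution. Highest concentration tested was 620.0 µg/mL. Read-out was MIC, and MBC where determined.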

[5] = system: Mycobacterium tuberculosis; test: Antitubercular activity against Mycobacterium tuberculosis H37Rv by radiometric method; assay type: functional
Summary of the method: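 M. tuberculosis H37Rv (ATCC […], drug-susceptible) tested by the radiometric BACTEC method. MIC was judged from ΔGI against a control vial inoculated at 10⁻² dilution. MBC was also determined. Highest concentration tested was 620.0 µg/mL.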

[6] = system: Mycolicibacterium smegmatis; test: Antibacterial activity against Mycobacterium smegmatis MC2 155 at 620 ug/ml by microplate dilution method; assay type: functional, organism-based; conditions: str. MC2 155; summary of the method: as §1

Sequence of Mycothione reductase (Mycobacterium tuberculosis) (P9WHH3 whole entry): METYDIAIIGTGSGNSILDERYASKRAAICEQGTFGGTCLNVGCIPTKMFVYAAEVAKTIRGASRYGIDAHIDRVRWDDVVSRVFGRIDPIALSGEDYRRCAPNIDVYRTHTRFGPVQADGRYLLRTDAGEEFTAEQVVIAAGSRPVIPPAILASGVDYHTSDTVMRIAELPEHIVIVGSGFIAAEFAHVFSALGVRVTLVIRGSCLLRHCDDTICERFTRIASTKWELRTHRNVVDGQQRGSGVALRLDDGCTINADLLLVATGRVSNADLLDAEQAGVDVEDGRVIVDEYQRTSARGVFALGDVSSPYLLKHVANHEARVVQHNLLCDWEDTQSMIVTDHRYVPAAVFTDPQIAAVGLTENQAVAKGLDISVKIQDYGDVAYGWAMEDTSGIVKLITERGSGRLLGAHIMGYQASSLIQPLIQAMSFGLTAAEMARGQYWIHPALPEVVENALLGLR

Compound	inhibition [1]	inhibition (INH) [2]	MBC [3]	MIC [3]	IC50 (U-937)	MBC [4]	MIC [4]	MIC [5]	MIC [6]
O=C(/C=C/c1ccccc1)c1ccc(O)cc1O [2',4'-DIHYDROXYCHALCONE]	inactive	99.5%	416 µM (≈ 100 µg/mL)	195 µM (≈ 46.9 µg/mL)	80.2 µM	234 µM (≈ 56.3 µg/mL)	469 µM (≈ 113 µg/mL)	195 µM (≈ 46.9 µg/mL)	
COc1cccc2c1C(=O)c1c(O)c3c(c(O)c1C2=O)C[C@@](O)(C(=O)CO)C[C@@H]3O[C@H]1C[C@H](N)[C@H](O)[C@H](C)O1 [DOXORUBICIN]					1.1 µM				
O=C1C[C@@H](c2ccccc2O)Oc2cc(O)cc(O)c21	inactive	99.5%	735 µM (≈ 200 µg/mL)	368 µM (≈ 100 µg/mL)	110 µM	441 µM (≈ 120 µg/mL)	110 µM (≈ 30 µg/mL)	368 µM (≈ 100 µg/mL)	
NNC(=O)c1ccncc1 [ISONIAZID]				2.9 µM (≈ 0.398 µg/mL)				1.4 µM (≈ 0.192 µg/mL)	
O=C(O)c1cn(C2CC2)c2cc(N3CCNCC3)c(F)cc2c1=O [CIPROFLOXACIN]						2.2 µM (≈ 0.729 µg/mL)	1.5 µM (≈ 0.497 µg/mL)		
O=C(/C=C/c1cccc(O)c1)c1ccc(O)cc1O	inactive	99.5%	368 µM (≈ 94.2 µg/mL)	184 µM (≈ 47.1 µg/mL)	415 µM			417 µM (≈ 107 µg/mL)	inactive
COc1c(O)ccc(C(=O)/C=C/c2cccc(O)c2)c1O					333 µM				
